The values that follow come from ChEMBL document CHEMBL4616672, “Inhibiting Matrix Metalloproteinase-2 Activation by Perturbing Protein-Protein Interactions Using a Cyclic Peptide” (J Med Chem, 2020).

Assay [1] concerns the target T1, 72 kDa type IV collagenase (Homo sapiens, UniProt P08253). In words: Binding affinity to N-terminal (His6)-MBP tagged full-length human proMMP2 expressed in Escherichia coli BL21(DE3) RIL assessed as reduction in Rhod-cy(WPHPY binding incubated for 30 mins by fluorescence polarization assay. An outline of the steps: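 Competitive fluorescence polarization in PBS. Recombinant tag-free full-length proMMP2 (TEV-cleaved after nickel purification, then ion-exchange and size exclusion) and Rhod-cy(WPHPY) each held at 100 nM, with unlabeled ligand titrated. Read as FP. Triplicate individually prepared samples averaged, reported as mean ± SD. Each experiment repeated at least three times on different days.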
(In general: In fluorescence polarisation assays a small probe gives low polarisation when free and higher when bound to something large.)

In assay [2] the target is T1, 72 kDa type IV collagenase. In words: Inhibition of MMP2 in human WM115 cells at 0.1 nM to 1 uM incubated for 5 mins using MMP2-specific fluorogenic substrate by fluorescence based assay. The class given is cell-based. An outline of the steps:
(§1)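 WM115 serum-free 24 h conditioned medium, concentrated and normalized by BCA. 10 μg protein in TNC buffer (50 mM Tris, 0.15 M NaCl, 10 mM CaCl2, pH 7.5) with compound in PBS, equilibrated 5 min at 37 °C. MMP2-specific fluorogenic substrate (3 μM) added, 20 min at 37 °C, read at Ex 325/Em 393 nm. For the TIMP2 condition, recombinant TIMP2 (10 μL of 1 μg/μL) added to all mixtures. Triplicates, three repeats.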

The target of assay [3] is T1, 72 kDa type IV collagenase. In words: Binding affinity to of proMMP2 in human WM115 cells assessed as reduction in cell membrane association of proMMP at 10 nM incubated for 15 hrs by immunofluorescence based confocal microscopy. An outline of the steps:
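WM115 cells in full medium exposed to 10 nM for 15 h, fixed in 4% paraformaldehyde without permeabilization and blocked in 5% goat serum. Stained overnight at 4 °C with anti-MMP2 (1:500), then Alexa Fluor 594 anti-rabbit (1:2000). Confocal imaging; single-cell intensity quantified over thirty cells per image. Three repeats.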

For assay [4], the system named is Matrix metalloproteinase-2 (Homo sapiens). Nature of the assay: Inhibition of proMMP2 activation in human WM115 cells assessed as decrease in cell numbers in wound region at 1 nM to 1 uM incubated for 24 hrs by wound-healing scratch assay.
For assay [5], the target named is T1, 72 kDa type IV collagenase. Nature of the assay: Inhibition of proMMP2 activation in human WM115 cells assessed as reduction in MMP2 activity at 0.1 nM to 1 uM incubated for 24 hrs by gelatin zymography. The class given is cell-based. The method in brief:
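WM115 cells (600k per well) seeded 8 h in full medium, then 24 h at 37 °C in serum-free medium with compound. Medium concentrated and normalized to 10 μg/mL protein. Run on 7.5% gelatin gel, washed in Triton X-100 buffer, incubated 20 h at 37 °C in CaCl2/ZnCl2 buffer, then Coomassie stained. Three independent experiments.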

Assay [6] addresses T1, 72 kDa type IV collagenase. Nature of the assay: Binding affinity to catalytic domain of proMMP2 in human WM115 cells assessed as reduction in TIMP2-mediated inhibition of MMP2 enzyme activity at 0.1 nM to 1 uM incubated for 5 mins using MMP2-specific fluorogenic substrate by fluorescence based assay. Type of assay: cell-based. An outline of the steps:
as §1

For assay [7], the target named is T1, 72 kDa type IV collagenase. Nature of the assay: Inhibition of proMMP2 activation in human WM115 cells assessed as reduction in MMP2 protein expression incubated for 24 hrs by Western blot analysis. The class given is cell-based. The method in brief: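 WM115 cells treated 24 h in serum-free medium with compound (PBS control). Conditioned medium immunoblotted for MMP2 with HRP secondary and chemiluminescent detection. Three independent blots, each with medium from a fresh cell batch.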
A general note: In western blotting, separated proteins are transferred to a membrane and probed.

In assay [8] the target is T1, 72 kDa type IV collagenase. In words: Binding affinity to hemopexin domain of proMMP2 in human WM115 cells assessed as inhibition of TIMP2-MMP2 interaction using surface immobilized recombinant TIMP incubated for 1 hr by ELISA based competitive binding assay. Type of assay: cell-based. The method in brief:
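His-tagged recombinant TIMP2 (9 pmol/well) captured on Ni-coated wells, blocked with His6 peptide. WM115 serum-free 24 h conditioned medium, concentrated (10 kDa cutoff), mixed with compound in PBS (PBS control) and incubated 1 h at room temperature with shaking. Bound MMP2 detected with anti-MMP2 rabbit mAb, HRP secondary and chemiluminescence. Triplicates averaged, experiment repeated three times.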

Assay [9] has as its target Matrix metalloproteinase-9 (Homo sapiens) (UniProt P14780). Nature of the assay: Inhibition of proMMP9 activation in human WM115 cells assessed as reduction in MMP9 activity at 0.1 nM to 1 uM incubated for 24 hrs using enzyme-specific fluorogenic substrate by fluorescence based assay. The class given is cell-based. The method in brief: (§2)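 WM115 cells grown to 80% confluency, then cultured 24 h in serum-free medium containing compound (no-compound control). Medium concentrated and BCA-normalized. 10 μg protein in TNC buffer (pH 7.5) with MMP2- or MMP9-specific fluorogenic substrate (3 μM), incubated 20 min at 37 °C, fluorescence read at Ex 325/Em 393 nm. Triplicates, three repeats.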

Assay [10] concerns Matrix metalloproteinase-2 (Homo sapiens). Nature of the assay: Inhibition of proMMP2 activation in human WM115 cells assessed as decrease in cell invasion at 1 nM to 1 uM incubated for 24 hrs by transwell cell invasion assay.
Assay [11] addresses T1, 72 kDa type IV collagenase. In words: Inhibition of proMMP2 activation in human WM115 cells assessed as reduction in MMP2 activity at 0.1 nM to 1 uM incubated for 24 hrs using enzyme-specific fluorogenic substrate by fluorescence based assay. Type of assay: cell-based. An outline of the steps: as §2
Assay [12] concerns the target T1, 72 kDa type IV collagenase. Nature of the assay: Binding affinity to […] expressed in Escherichia coli BL21(DE3) RIL incubated for 30 mins by fluorescence polarization assay.

Calls of active or inactive are those of the source. *1 amine or outer side, *2 acyl side, *3 side chain or, on linkers, in order; H or OH if unused. Where a SMILES comes first, the peptide text is derived from it. Bridges are numbered along the chain shown (N, C = ends). Triazole bridges read from a SMILES are 1,4-linked. [ ]: non-standard residue; d: D form. The star is where a group is joined. RhodamineB = CCN(CC)c1ccc2c(-c3ccccc3C(=O)*)c3ccc(=[N+](CC)CC)cc-3oc2c1; Lys(N3) = [N-]=[N+]=NCCCC[C@H](N)C(=O)O; X1 = O=C([C@H](Cc1c[nH]nn1)N[*:1])[*:2]; NMeGABA = CN(CCCC(=O)[*:2])[*:1]; Pra = C#CC[C@H](N)C(=O)O

T1 sequence (P08253 whole entry): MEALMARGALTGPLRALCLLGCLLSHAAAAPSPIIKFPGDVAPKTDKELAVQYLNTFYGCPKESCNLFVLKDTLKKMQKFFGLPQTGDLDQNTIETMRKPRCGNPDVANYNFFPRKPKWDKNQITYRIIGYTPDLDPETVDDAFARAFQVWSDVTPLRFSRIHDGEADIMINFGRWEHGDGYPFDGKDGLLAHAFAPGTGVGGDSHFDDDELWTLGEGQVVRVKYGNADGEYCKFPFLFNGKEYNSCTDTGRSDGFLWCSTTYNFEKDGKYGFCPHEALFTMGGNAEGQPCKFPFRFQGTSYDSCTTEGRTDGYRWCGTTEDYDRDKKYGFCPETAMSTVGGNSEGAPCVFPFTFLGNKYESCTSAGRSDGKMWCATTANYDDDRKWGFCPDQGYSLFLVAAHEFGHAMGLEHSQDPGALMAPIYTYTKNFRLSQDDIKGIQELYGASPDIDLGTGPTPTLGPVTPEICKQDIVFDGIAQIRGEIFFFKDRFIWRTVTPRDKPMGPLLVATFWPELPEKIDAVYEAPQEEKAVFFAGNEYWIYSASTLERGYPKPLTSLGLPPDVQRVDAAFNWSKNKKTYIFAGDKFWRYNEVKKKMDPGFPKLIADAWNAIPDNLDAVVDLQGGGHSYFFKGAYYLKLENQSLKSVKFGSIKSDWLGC
Sequence of Matrix metalloproteinase-9 (Homo sapiens) (P14780 whole entry): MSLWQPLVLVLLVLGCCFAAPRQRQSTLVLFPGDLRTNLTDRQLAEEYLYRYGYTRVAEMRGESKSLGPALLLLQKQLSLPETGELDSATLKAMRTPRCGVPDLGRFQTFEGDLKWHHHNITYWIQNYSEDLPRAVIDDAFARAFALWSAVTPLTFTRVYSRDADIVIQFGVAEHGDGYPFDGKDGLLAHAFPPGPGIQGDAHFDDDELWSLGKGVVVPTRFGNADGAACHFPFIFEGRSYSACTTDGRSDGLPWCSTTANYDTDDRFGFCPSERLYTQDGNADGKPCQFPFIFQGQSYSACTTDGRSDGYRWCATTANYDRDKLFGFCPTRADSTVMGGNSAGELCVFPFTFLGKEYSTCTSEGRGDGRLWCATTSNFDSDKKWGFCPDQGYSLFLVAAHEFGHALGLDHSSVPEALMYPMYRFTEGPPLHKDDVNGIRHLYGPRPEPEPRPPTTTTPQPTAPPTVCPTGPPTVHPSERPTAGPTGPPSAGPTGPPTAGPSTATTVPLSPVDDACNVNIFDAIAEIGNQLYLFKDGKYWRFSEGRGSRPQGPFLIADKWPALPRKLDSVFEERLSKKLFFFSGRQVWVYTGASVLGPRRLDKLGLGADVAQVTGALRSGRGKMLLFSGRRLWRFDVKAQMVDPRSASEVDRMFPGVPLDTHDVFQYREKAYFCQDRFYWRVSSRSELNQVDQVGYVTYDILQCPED

With `C[C@@H]1NC(=O)[C@@H](N)Cc2cn(nn2)CCCC[C@@H](C(N)=O)NC(=O)[C@H](Cc2ccc(O)cc2)NC(=O)[C@@H]2CCCN2C(=O)[C@H](Cc2c[nH]cn2)NC(=O)[C@@H]2CCCN2C1=O` (H-[Pra]APHPY[Lys(N3)]-NH2; triazole 1-7), the outcome in assay [1] was Active.

For `C[C@@H]1NC(=O)[C@H](Cc2c[nH]c3ccccc23)NC(=O)[C@@H](N)Cc2cn(nn2)CCCC[C@@H](C(N)=O)NC(=O)[C@H](Cc2ccc(O)cc2)NC(=O)[C@@H]2CCCN2C(=O)[C@H](Cc2c[nH]cn2)NC1=O` (H-[Pra]WAHPY[Lys(N3)]-NH2; triazole 1-7), the result in [1] was Active.

`C[C@@H]1NC(=O)[C@@H]2CCCN2C(=O)[C@H](Cc2c[nH]c3ccccc23)NC(=O)[C@@H](N)Cc2cn(nn2)CCCC[C@@H](C(N)=O)NC(=O)[C@H](Cc2ccc(O)cc2)NC(=O)[C@@H]2CCCN2C1=O` (H-[Pra]WPAPY[Lys(N3)]-NH2; triazole 1-7): the outcome in assay [1] was Active.

For the compound `C[C@@H]1NC(=O)[C@H](Cc2c[nH]cn2)NC(=O)[C@@H]2CCCN2C(=O)[C@H](Cc2c[nH]c3ccccc23)NC(=O)[C@@H](N)Cc2cn(nn2)CCCC[C@@H](C(N)=O)NC(=O)[C@H](Cc2ccc(O)cc2)NC1=O` (H-[Pra]WPHAY[Lys(N3)]-NH2; triazole 1-7), the result in assay [1] was Active.

In the case of `C[C@@H]1NC(=O)[C@@H]2CCCN2C(=O)[C@H](Cc2c[nH]cn2)NC(=O)[C@@H]2CCCN2C(=O)[C@H](Cc2c[nH]c3ccccc23)NC(=O)[C@@H](N)Cc2cn(nn2)CCCC[C@@H](C(N)=O)NC1=O` (H-[Pra]WPHPA[Lys(N3)]-NH2; triazole 1-7), the result in [1] was Active.

On to `NC(=O)[C@@H]1CCCCn2cc(nn2)C[C@H](N)C(=O)N[C@@H](Cc2c[nH]c3ccccc23)C(=O)N2CCC[C@H]2C(=O)N[C@@H](Cc2c[nH]cn2)C(=O)N2CCC[C@H]2C(=O)N[C@@H](Cc2ccc(O)cc2)C(=O)N1` (H-[Pra]WPHPY[Lys(N3)]-NH2; triazole 1-7), for which the inhibition entry in [2] and in [9] was “inactive” throughout. For the same compound, the outcome in assay [3] and in [8] was Active. The inhibition result in assay [4], in [10] and in assay [11] was “Active” throughout. The inhibition result in assay [5] and in assay [7] was “Dose-dependent effect” throughout. Also, in [6], the result was inactive.

With `NCCCC[C@H](NC(=O)[C@H](Cc1ccc(O)cc1)NC(=O)[C@@H]1CCCN1C(=O)[C@H](Cc1c[nH]cn1)NC(=O)[C@@H]1CCCN1C(=O)[C@H](Cc1c[nH]c2ccccc12)NC(=O)[C@@H](N)Cc1c[nH]nn1)C(N)=O` (H-[X1]WPHPYK-NH2), the inhibition entry in assay [11] is “inactive”.

Regarding `CCN(CC)c1ccc2c(-c3ccccc3C(=O)N(C)CCCC(=O)N[C@H]3Cc4cn(nn4)CCCC[C@@H](C(N)=O)NC(=O)[C@H](Cc4ccc(O)cc4)NC(=O)[C@@H]4CCCN4C(=O)[C@H](Cc4c[nH]cn4)NC(=O)[C@@H]4CCCN4C(=O)[C@H](Cc4c[nH]c5ccccc45)NC3=O)c3ccc(=[N+](CC)CC)cc-3oc2c1` (RhodamineB-[NMeGABA][Pra]WPHPY[Lys(N3)]-NH2; triazole 2-8), in [12], the Kd is 0.28 µM. The outcome in [1] was Active.

The term Kd denotes a measure of binding affinity in units of concentration.
